Assay outcomes (PubChem)
MsrA act: activates bovine MsrA enzyme. purified bovine MsrA, absorbance read-out. activation, % at 10.6 µM. 360,000 compounds, 0.3% hits; in the data active = activation above about 7.5%;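 note: 0% = vehicle and 100% = reference activator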
NR2E3 ag-1: agonists of human nuclear receptor NR2E3 | GST-NR2E3/biotin-RetCOR TR-FRET, 1536-well | inhibition of corepressor binding, % at 4.78 µM | 320,000 compounds, 0.12% hits | AID 2300;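 active = percent inhibition above the cutoff of mean plus 3 SD of all tested compounds, set per screening campaign, cut at about 20% in these data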;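 note: 0% = DMSO wells and 100% = biotin wells as full block of FRET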
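System: GST-NR2E3 and biotin-RetCOR proteins; probe or stimulus: 7 nM biotin-RetCOR; doses: compound at 4.8 µM, single dose; schedule: Compound–protein incubation for 5 h at 4 °C; detection: time-resolved FRET; read-out: percent inhibition; controls: biotin wells as high control, 0.6% DMSO wells as low control; format: 1536-well plates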
MsrA inhibitor: inhibits bovine methionine sulfoxide reductase A; 360,000 compounds, 0.75% hits; inhibition, % at 15.5 µM; purified bovine MsrA, absorbance read-out;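 note: 0% = vehicle wells with enzyme and 100% = reference inhibitor wells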
NR2E3 ag-2: human photoreceptor-specific nuclear receptor agonism; CHO-S Gal4-NCOR/VP16-NR2E3 two-hybrid, luciferase; Q9Y5X4; inhibition of corepressor binding, % at 3.98 µM; AID 602229; 360,000 compounds, 0.35% hits;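 active = inhibition above the mean of all tested compounds plus 3 SD, cut at about 70% in these data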;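 note: 0% = DMSO with NR2E3 transfected cells and 100% = cells lacking NR2E3 construct; higher means lower luciferase signal from less NR2E3 corepressor binding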
NadD inh: inhibitors of Staphylococcus aureus NadD. purified NadD enzyme, colorimetric absorbance read-out. inhibition, % at 20 µM. 360,000 compounds, 0.78% hits. AID 602399; in the data active = inhibition above about 26%
GalR3 antagonist: blocks the human galanin receptor 3 | HEK293 GalR3-CNG cAMP membrane potential fluorescence; galR3 body fused to GalR1 C-terminus | 360,000 compounds, 0.44% hits | inhibition, % at 3 µM;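 active = inhibition above the screen-wide average plus 3 SD, cut at about 13% in these data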;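 note: forskolin and galanin both at EC90 stimulate the cells; cAMP rise reported by CNG channel membrane potential dye signal; 0% = forskolin plus galanin with DMSO and 100% = forskolin alone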
Target sequence (O60755 1-299 limits assumed): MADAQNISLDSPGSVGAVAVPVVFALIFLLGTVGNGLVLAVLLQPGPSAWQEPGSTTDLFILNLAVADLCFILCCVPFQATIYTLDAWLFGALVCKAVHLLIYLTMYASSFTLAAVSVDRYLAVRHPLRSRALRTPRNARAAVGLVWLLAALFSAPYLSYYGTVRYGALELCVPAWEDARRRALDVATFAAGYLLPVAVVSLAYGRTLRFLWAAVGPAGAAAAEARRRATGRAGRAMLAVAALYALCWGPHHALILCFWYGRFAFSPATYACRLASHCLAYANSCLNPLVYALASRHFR
MsrA conf: bovine MsrA inhibition, confirmed; inhibition, % at 15.5 µM; AID 651822; shares compounds with MsrA inhibitor; purified bovine MsrA, absorbance read-out; 2,300 compounds, 41% hits;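 note: coupled to thioredoxin reductase with NADPH and selenocystamine and DMSO as substrate; 0% = vehicle only and 100% = full effect of reference inhibitor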
* marks the source's active call; other numbers are inactive results; / = no result shown. Sampled rows, rich in hits. Any-hit rate of the full collection: about 2.5%. Cut-off read from the data, not from the text of the source, unless noted: active = inhibition above about 4.5%; inactive = the rest.

SMILES | MsrA act | NR2E3 ag-1 | MsrA inhibitor | NR2E3 ag-2 | NadD inh | GalR3 antagonist | MsrA conf
Cn1c(=O)n(C)c2cc(/C=N/NC(N)=S)ccc21 | -8 | 0 | 5.5* | -2 | -1 | -1 | 4.8*
COCCNC(=O)/C(C#N)=C/C(C)=C/c1ccccc1 | -2 | -3 | 6.0* | -18 | -2 | -5 | 3
N#CC1(P(=O)(c2ccccc2)c2ccccc2)CCCC1 | -3 | 1 | 1 | 9 | 4 | 0 | /
Cc1ccc(C(=O)N/N=C/C=C/c2ccccc2)o1 | -7 | -5 | 8.8* | -28 | 4 | -5 | 8.2*
CCN(CC)S(=O)(=O)c1ccc(N2CCOCC2)c(NC(=O)CNCCc2ccccc2)c1 | -9 | 0 | -1 | 20 | -2 | -1 | /
N#C/C(=C\C=C\c1ccccc1)C(=O)NCc1cccnc1 | -4 | -2 | 7.6* | 7 | -6 | -1 | 6.8*
CCOC(=O)N1CCN(C(=O)C2CCN(S(=O)(=O)c3ccc(NC(C)=O)cc3)CC2)CC1 | -1 | 0 | 0 | 12 | 4 | 1 | /
CCOC(=O)c1cc2ccccc2n1CCN(CC)CC | -8 | -2 | 2 | -2 | -5 | -10 | /
NC(CSC1(c2ccc(F)cc2)c2ccccc2-c2ccccc21)C(=O)O (stereo not given) | -1 | / | -1 | 13 | 27 | -5 | /
COc1ccc(C2/C(=C(/O)c3cnn(-c4ccccc4)c3C)C(=O)C(=O)N2CCN(C)C)cc1OC (stereo not given) | -4 | / | 9.3* | -24 | -3 | -2 | 2
CC1(CC(=O)N/N=C/c2cc(Br)c(O)cc2O)OCCO1 | -11 | -3 | 6.1* | 8 | 1 | -1 | 5.3*
Cc1csc(SCC(=O)Nc2sc3c(c2C#N)CCC3)n1 | -9 | -1 | 1 | 1 | -1 | 0 | /
O=C1C=C(c2ccc(O)cc2)C[C@@H](c2ccc3c(c2)OCO3)C1 | -8 | 2 | 6.8* | -6 | -4 | -8 | 2
Cc1ccc(NC(=O)CN2C(=O)NC(C)(C3CC3)C2=O)c(C)c1 (stereo not given) | -3 | 0 | -2 | -3 | 0 | -5 | /
CC1=CC(=O)[C@@H](OC(=O)Nc2ccc(C)cc2)[C@@H](c2ccccc2Br)N1C | -11 | / | 0 | 3 | 3 | -6 | /
CN(C)C(=O)c1ccc(Cc2cn(C)c3ccccc23)nc1 | -6 | / | 1 | -5 | 0 | -4 | /
O=C(Nn1cnnc1)c1ccccc1-c1ccccc1 | -4 | -2 | -1 | -9 | -6 | -3 | /
Cc1ccc(/C=C(\C#N)C(=O)NC(C)C)o1 | -17 | 1 | 6.1* | 11 | -2 | -1 | 5.0*
O=C(O)CN1C(=O)CNC1=O | -6 | 7 | -1 | -8 | 11 | -2 | /
COc1ccc2nc(/C(C#N)=C\c3ccc(C(=O)O)cc3)[nH]c2c1 | -2 | 1 | 1 | -188 | 2 | -3 | /
CN(C)c1ccc(/C=N/NC(N)=S)cc1[N+](=O)[O-] | -5 | -6 | 10* | 2 | -1 | 2 | 7.1*
O=C(NCc1ccco1)/C(=C\C=C\c1ccccc1)NC(=O)c1ccccc1Br | -6 | -3 | 5.0* | 2 | -3 | -6 | 2
CCOC(=O)/C(C#N)=C/Nc1cc(F)ccc1C | -6 | 4 | 5.8* | -2 | -6 | -4 | 1
COc1ccc(S(=O)(=O)N2CCN(C(=O)c3c(C)nn(-c4ccccc4)c3C)CC2)cc1 | -2 | 2 | 0 | 13 | 0 | -6 | /
O=C(O)c1ccc(/C=C2\SC(=Nc3ccccc3)N(c3ccccc3)C2=O)cc1 | -2 | -2 | 2 | -7 | -3 | -5 | /
SMILES | MsrA act | NR2E3 ag-1 | MsrA inhibitor | NR2E3 ag-2 | NadD inh | GalR3 antagonist | MsrA conf
Cc1noc(C)c1S(=O)(=O)N1CCC(Cc2ccccc2)CC1 | -1 | -1 | -1 | 3 | -6 | -7 | /
Cc1cccc(Nc2ncnc3nc[nH]c23)c1 | -2 | 0 | 0 | -88 | 1 | -2 | /
CCCCc1c(-c2ccccc2OC)ncn1CCc1ccccc1OC | -6 | / | 1 | 28 | 4 | -11 | /
CCC(Sc1nc2ccccc2[nH]1)C(=O)Nc1cc(C)on1 (stereo not given) | 1 | 4 | 0 | -15 | -5 | -2 | /
CC1(C)CC(=O)C(C=Nc2ccc3[nH]ncc3c2)=C(O)C1 | -10 | 0 | 5.6* | 14 | -4 | -3 | 4.8*
CN1CCc2nc3ccccc3c(C(=O)OCC(=O)N(CCC#N)c3ccccc3)c2C1 | -1 | 1 | 1 | -2 | 2 | -1 | /
O=C(O)c1cc(-c2ccc(/C=N/N3C(=O)C4C5C=CC(C6CC56)C4C3=O)o2)ccc1Cl (stereo not given) | -4 | 2 | 5.4* | -14 | 6 | -2 | 7.8*
O=C(CCN1C(=O)C2CC=CCC2C1=O)Nc1cccc(S(=O)(=O)N2CCCCC2)c1 (stereo not given) | -1 | 2 | -1 | 13 | 2 | -4 | /
O=C1N/C(=N/O)S/C1=C\c1ccccc1-n1cccn1 | -5 | -5 | 4.7* | -10 | -7 | 3 | 3
Cn1c(C(=O)O)cc2c(=O)n3ccccc3nc21 | -8 | 3 | 5.3* | 17 | 2 | 0 | 2
N#C/C(=C\Nc1ccccc1O)c1nc2ccccc2o1 | -12 | -1 | 9.7* | -28 | -9 | -7 | 7.7*
Cc1onc(-c2ccccc2Cl)c1C(=O)NC(=S)Nc1ccccc1F | -7 | 6 | 2 | -2 | -6 | -6 | /
COC(=O)c1csc(S(=O)(=O)N2CCCCC2)c1OC | -2 | 1 | 0 | 17 | 2 | 1 | /
COc1ccc(-n2c(C)cc(-c3cn4cccc(C)c4n3)c2C)cc1 | -4 | -3 | 1 | -5 | 4 | -8 | /
COc1ccc(/C(C)=N/NC(=O)c2nnn(-c3nonc3N)c2-c2cccs2)cc1OC | -5 | 0 | 1 | -11 | 2 | -6 | /
O=C(N/C(=C/c1ccc([N+](=O)[O-])cc1)C(=O)N1CCOCC1)c1ccco1 | -5 | 2 | 4.9* | 6 | 4 | -2 | 4
Cc1ccc(NC(=O)CSc2nc3nc(C)c(Br)cc3[nH]2)cc1F | -2 | 0 | 1 | -38 | 5 | -10 | /
CCOC(=O)c1cccc(NC(=O)c2ccco2)c1 | -1 | 6 | 0 | -30 | 1 | -5 | /
O=C(/C(C=Nc1ccc(Br)cc1)=C(/O)c1ccco1)C(F)(F)F | -4 | 3 | 4.8* | -154 | -6 | -4 | 3
CC(C)Cn1cc(C(=O)NCCCN2CCCC2=O)c2c3ccccc3n(C)c2c1=O | -11 | 0 | 4.9* | 12 | -1 | 7 | 1
Cc1[nH]nc2c1C(c1ccsc1)C1=C(CC(C)(C)CC1=O)N2 (stereo not given) | -14 | -1 | 4.7* | 25 | 0 | -4 | 3
COc1ccccc1C1=CC(=O)C[C@H](c2ccc3c(c2)OCO3)C1 | -1 | 1 | 6.3* | -42 | -1 | -8 | 1
